Published values gathered from unrelated publications.
Cell line: RAW264.7

Structure (SMILES) | test | setting | quantity | value
COc1ccc(C[C@H](N)C(=O)N[C@H]2[C@@H](O)[C@H](n3cnc4c(N(C)C)ncnc43)O[C@@H]2CO)cc1 | cell growth or viability, resazurin | 72 h | IC50 | 1.54 µM
C[C@]12C=CC(=O)C=C1CC[C@@H]1[C@@H]2[C@@H](O)C[C@@]2(C)[C@H]1CC[C@]2(O)C(=O)CO | NO release, inhibitor, Griess | 24 h, LPS-stimulated | IC50 | 0.2 µg/mL
C[C@@H]1C[C@H]2[C@@H]3CCC4=CC(=O)C=C[C@]4(C)[C@@]3(F)[C@@H](O)C[C@]2(C)[C@@]1(O)C(=O)CO | NO release, inhibitor, Griess | LPS-stimulated | IC50 | 13.1 µM
[H]/N=C(/NC)NCCC[C@H](N)C(=O)O | NO release, inhibitor, Griess | LPS-stimulated | IC50 | 21.8 µM
C=C1CC[C@@H]2[C@](C)(CO)[C@H](O)CC[C@@]2(C)[C@@H]1C/C=C1/C(=O)OC[C@H]1O | NO release, inhibitor, Griess | 24 h, LPS-stimulated | IC50 | 48.6 µM
[H]/N=C(/NC)NCCC[C@H](N)C(=O)O | NO release, inhibitor, Griess | 250 µg/mL, 24 h, LPS-stimulated | inhibition | 97.1%
COc1ccc2c(c1)c(CC(=O)O)c(C)n2C(=O)c1ccc(Cl)cc1 | NO release, inhibitor, Griess | 24 h, LPS-stimulated | IC50 | 26.5 µM
CCOc1ccc(Nc2c3c(nc4ccccc24)CCC3)cc1 | cell growth or viability, resazurin | 72 h | IC50 | 38.4 µM
